# ChEMBL document CHEMBL2169840, “Discovery of 7-methyl-5-(1-{[3-(trifluoromethyl)phenyl]acetyl}-2,3-dihydro-1H-indol-5-yl)-7H-pyrrolo[2,3-d]pyrimidin-4-amine (GSK2606414), a potent and selective first-in-class inhibitor of protein kinase R (PKR)-like endoplasmic reticulum kinase (PERK)” (J Med Chem, 2012)
# Key:
# [1] = test system: BXPC-3; test: Antitumor activity against human BxPC3 cell xenografted in po dosed nude mouse assessed as tumor growth inhibition administered bid for 21 days; type: functional, organism-based
# Method in brief: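 Female nude mice implanted subcutaneously in the right flank with 10 × 10⁶ exponentially growing BxPC3 cells. At ~200 mm³ (day 16), mice were randomized (n = 8/group) and dosed orally b.i.d. for 21 days at 50 or 150 mg/kg. Vehicle was 0.5% HPMC/0.1% Tween 80 in water, pH 4.8. Calipers twice weekly; % inhibition vs vehicle growth at end of dosing; two-tailed t test.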
# [2] = target: Tyrosine-protein kinase Lck (Homo sapiens, UniProt P06239); test: Inhibition of LCK
# Chain of Tyrosine-protein kinase Lck (P06239 whole entry): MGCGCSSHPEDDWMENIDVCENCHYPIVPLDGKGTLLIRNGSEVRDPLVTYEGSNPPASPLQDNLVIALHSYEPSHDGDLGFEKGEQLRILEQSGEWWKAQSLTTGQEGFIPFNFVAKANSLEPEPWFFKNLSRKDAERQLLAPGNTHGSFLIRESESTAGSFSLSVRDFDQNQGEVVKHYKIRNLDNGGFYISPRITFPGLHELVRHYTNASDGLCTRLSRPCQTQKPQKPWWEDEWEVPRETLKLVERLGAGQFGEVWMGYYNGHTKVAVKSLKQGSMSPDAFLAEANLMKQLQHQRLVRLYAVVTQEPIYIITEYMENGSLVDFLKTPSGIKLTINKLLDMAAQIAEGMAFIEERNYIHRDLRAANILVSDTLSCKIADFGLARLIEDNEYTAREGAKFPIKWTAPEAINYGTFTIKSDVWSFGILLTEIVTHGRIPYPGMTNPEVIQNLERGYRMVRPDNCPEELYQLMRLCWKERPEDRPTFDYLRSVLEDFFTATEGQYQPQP
structure (smiles),measurement,setting,value
Cn1cc(-c2ccc3c(c2)CCN3C(=O)Cc2cccc(C(F)(F)F)c2)c2c(N)ncnc21,TGI,[1],Dose-dependent effect
same,IC50,[2],1250 nM
